Source: ChEMBL document CHEMBL1914449, “Lead optimization at C-2 and N-3 positions of thiazolidin-4-ones as HIV-1 non-nucleoside reverse transcriptase inhibitors” (Bioorg Med Chem, 2011)
In brackets after ≈: the same amount, converted by molar mass.

System: Human immunodeficiency virus 1
Test: Antiviral activity against R5 tropic Human immunodeficiency virus 1 subtype B-ADA5 infected in human TZM-bl cells assessed as inhibition of virus-induced cytopathic effect after 2 days by luciferase assay
Type: functional, organism-based
Details: Human immunodeficiency virus 1, subtype B-ADA5, TZM-bl, 48 h
Summary of the method: (§1)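 TZM-bl cells were seeded at 1 × 10^4 per well and incubated overnight at 37 °C in 5% CO2. Medium was then replaced with HIV-1 stock for 2 h at 37 °C, and compound concentrations giving >50% viability were added. After two days, luciferase activity was read as RLU. EC50 is the mean of two independent assays, each in duplicate. Nevirapine served as positive control.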

| Structure (SMILES) | EC50 [µg/mL] |
| --- | --- |
| Cc1cc(N2C(=O)CSC2c2c(F)cccc2Cl)nc(C)c1Br (stereo not given) | 0.12 (≈ 0.289 µM) |
| Cc1cc(N2C(=O)CSC2c2c(F)cccc2F)no1 (stereo not given) | 1.34 (≈ 4.52 µM) |
| Cc1cccc(N2C(=O)CSC2c2c(Cl)cncc2Cl)n1 (stereo not given) | 1.64 (≈ 4.82 µM) |
| CSc1nc(Cl)cc(N2C(=O)CSC2c2c(F)cccc2Cl)n1 (stereo not given) | 1.26 (≈ 3.23 µM) |
| Cc1nc(N2C(=O)CSC2c2c(Br)cncc2Br)ccc1Br (stereo not given) | 2.52 (≈ 4.96 µM) |
| Cc1cc(N2C(=O)CSC2c2c(Cl)cccc2Cl)nc(C)c1Br (stereo not given) | 0.85 (≈ 1.97 µM) |
| Cc1ccnc2c1NC(=O)c1cccnc1N2C1CC1 [NEVIRAPINE] | 0.05 (≈ 0.188 µM) |
| Cc1cc(N2C(=O)CSC2c2c(F)cccc2Cl)no1 (stereo not given) | 1.06 (≈ 3.39 µM) |
| Cc1cc(C)nc(N2C(=O)CSC2c2c(Br)cncc2Br)c1 (stereo not given) | 1.21 (≈ 2.73 µM) |

System: not listed separately
Test: Cytotoxicity in human TZM-bl cells assessed as cell viability after 48 hrs by MTT assay
Type: cell-based
Details: not given
Summary of the method: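 TZM-bl (JC53BL-13) cells were seeded at 1 × 10^4 per well and incubated overnight at 37 °C in 5% CO2. Medium was replaced with a twofold dilution series of compound for 48 h, and viability was read by MTT absorbance. CC50 (50% cytotoxic concentration) is the mean of three independent assays, each in quadruplicate.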

| Structure (SMILES) | CC50 at 48 h [µg/mL] |
| --- | --- |
| Cc1cc(N2C(=O)CSC2c2c(F)cccc2Cl)nc(C)c1Br (stereo not given) | 40.2 (≈ 96.7 µM) |
| Cc1cc(N2C(=O)CSC2c2c(F)cccc2F)no1 (stereo not given) | 62.7 (≈ 212 µM) |
| Cc1cccc(N2C(=O)CSC2c2c(Cl)cncc2Cl)n1 (stereo not given) | 45 (≈ 132 µM) |
| CSc1nc(Cl)cc(N2C(=O)CSC2c2c(F)cccc2Cl)n1 (stereo not given) | 27 (≈ 69.2 µM) |
| Cc1nc(N2C(=O)CSC2c2c(Br)cncc2Br)ccc1Br (stereo not given) | 26.9 (≈ 52.9 µM) |
| Cc1cc(N2C(=O)CSC2c2c(Cl)cccc2Cl)nc(C)c1Br (stereo not given) | 2.5 (≈ 5.78 µM) |
| Cc1ccnc2c1NC(=O)c1cccnc1N2C1CC1 [NEVIRAPINE] | 76.1 (≈ 286 µM) |
| Cc1cc(N2C(=O)CSC2c2c(F)cccc2Cl)no1 (stereo not given) | 38.5 (≈ 123 µM) |
| Cc1cc(C)nc(N2C(=O)CSC2c2c(Br)cncc2Br)c1 (stereo not given) | 49.8 (≈ 112 µM) |

System: not listed separately
Test: Selectivity index, ratio of CC50 for human TZM-bl cells to EC50 for X4 tropic Human immunodeficiency virus 1 subtype B-3B
Type: cell-based
Details: read-out: Ratio CC50/EC50
Summary of the method: (§2)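 Selectivity index is CC50/EC50. […] EC50 came from the 2-day luciferase (RLU) readout in HIV-1-infected TZM-bl cells (mean of two assays).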

| Structure (SMILES) | selectivity ratio |
| --- | --- |
| Cc1cc(N2C(=O)CSC2c2c(F)cccc2Cl)nc(C)c1Br (stereo not given) | 447 |
| Cc1cc(N2C(=O)CSC2c2c(F)cccc2F)no1 (stereo not given) | 62 |
| Cc1cccc(N2C(=O)CSC2c2c(Cl)cncc2Cl)n1 (stereo not given) | 69.8 |
| CSc1nc(Cl)cc(N2C(=O)CSC2c2c(F)cccc2Cl)n1 (stereo not given) | 29 |
| Cc1nc(N2C(=O)CSC2c2c(Br)cncc2Br)ccc1Br (stereo not given) | 4.4 |
| Cc1cc(N2C(=O)CSC2c2c(Cl)cccc2Cl)nc(C)c1Br (stereo not given) | 2.4 |
| Cc1ccnc2c1NC(=O)c1cccnc1N2C1CC1 [NEVIRAPINE] | 1520 |
| Cc1cc(N2C(=O)CSC2c2c(F)cccc2Cl)no1 (stereo not given) | 57.4 |
| Cc1cc(C)nc(N2C(=O)CSC2c2c(Br)cncc2Br)c1 (stereo not given) | 35.3 |

System: not listed separately
Test: Selectivity index, ratio of CC50 for human TZM-bl cells to EC50 for R5 tropic Human immunodeficiency virus 1 subtype B-ADA5
Type: toxicity, cell-based
Details: read-out: Ratio CC50/EC50
Summary of the method: as §2

| Structure (SMILES) | selectivity ratio |
| --- | --- |
| Cc1cc(N2C(=O)CSC2c2c(F)cccc2Cl)nc(C)c1Br (stereo not given) | 335 |
| Cc1cc(N2C(=O)CSC2c2c(F)cccc2F)no1 (stereo not given) | 46.8 |
| Cc1cccc(N2C(=O)CSC2c2c(Cl)cncc2Cl)n1 (stereo not given) | 27.4 |
| CSc1nc(Cl)cc(N2C(=O)CSC2c2c(F)cccc2Cl)n1 (stereo not given) | 21.4 |
| Cc1nc(N2C(=O)CSC2c2c(Br)cncc2Br)ccc1Br (stereo not given) | 10.7 |
| Cc1cc(N2C(=O)CSC2c2c(Cl)cccc2Cl)nc(C)c1Br (stereo not given) | 2.9 |
| Cc1ccnc2c1NC(=O)c1cccnc1N2C1CC1 [NEVIRAPINE] | 1520 |
| Cc1cc(N2C(=O)CSC2c2c(F)cccc2Cl)no1 (stereo not given) | 36.3 |
| Cc1cc(C)nc(N2C(=O)CSC2c2c(Br)cncc2Br)c1 (stereo not given) | 41.1 |

System: Human immunodeficiency virus 1
Test: Antiviral activity against X4 tropic Human immunodeficiency virus 1 subtype D-UG070 infected in human TZM-bl cells assessed as inhibition of virus-induced cytopathic effect after 2 days by luciferase assay
Type: functional, organism-based
Details: Human immunodeficiency virus 1, subtype D-UG070, TZM-bl, 48 h
Summary of the method: as §1

| Structure (SMILES) | EC50 [µg/mL] |
| --- | --- |
| Cc1cc(N2C(=O)CSC2c2c(F)cccc2Cl)nc(C)c1Br (stereo not given) | 0.1 (≈ 0.241 µM) |
| Cc1cc(N2C(=O)CSC2c2c(F)cccc2F)no1 (stereo not given) | 1.9 (≈ 6.41 µM) |
| Cc1cccc(N2C(=O)CSC2c2c(Cl)cncc2Cl)n1 (stereo not given) | 3.1 (≈ 9.11 µM) |
| CSc1nc(Cl)cc(N2C(=O)CSC2c2c(F)cccc2Cl)n1 (stereo not given) | 1.8 (≈ 4.61 µM) |
| Cc1cc(N2C(=O)CSC2c2c(Cl)cccc2Cl)nc(C)c1Br (stereo not given) | 0.29 (≈ 0.671 µM) |
| Cc1ccnc2c1NC(=O)c1cccnc1N2C1CC1 [NEVIRAPINE] | 0.05 (≈ 0.188 µM) |
| Cc1cc(N2C(=O)CSC2c2c(F)cccc2Cl)no1 (stereo not given) | 0.75 (≈ 2.4 µM) |
| Cc1cc(C)nc(N2C(=O)CSC2c2c(Br)cncc2Br)c1 (stereo not given) | 2.1 (≈ 4.74 µM) |

System: Human immunodeficiency virus 1
Test: Antiviral activity against R5 tropic Human immunodeficiency virus 1 subtype C-VB59 infected in human TZM-bl cells assessed as inhibition of virus-induced cytopathic effect after 2 days by luciferase assay
Type: functional, organism-based
Details: Human immunodeficiency virus 1, subtype C-VB59, TZM-bl, 48 h
Summary of the method: as §1

| Structure (SMILES) | EC50 [µg/mL] |
| --- | --- |
| Cc1cc(N2C(=O)CSC2c2c(F)cccc2Cl)nc(C)c1Br (stereo not given) | 0.07 (≈ 0.168 µM) |
| Cc1cc(N2C(=O)CSC2c2c(F)cccc2F)no1 (stereo not given) | 1.45 (≈ 4.89 µM) |
| Cc1cccc(N2C(=O)CSC2c2c(Cl)cncc2Cl)n1 (stereo not given) | 1.95 (≈ 5.73 µM) |
| CSc1nc(Cl)cc(N2C(=O)CSC2c2c(F)cccc2Cl)n1 (stereo not given) | 0.65 (≈ 1.67 µM) |
| Cc1cc(N2C(=O)CSC2c2c(Cl)cccc2Cl)nc(C)c1Br (stereo not given) | 0.35 (≈ 0.81 µM) |
| Cc1ccnc2c1NC(=O)c1cccnc1N2C1CC1 [NEVIRAPINE] | 0.05 (≈ 0.188 µM) |
| Cc1cc(N2C(=O)CSC2c2c(F)cccc2Cl)no1 (stereo not given) | 0.68 (≈ 2.17 µM) |
| Cc1cc(C)nc(N2C(=O)CSC2c2c(Br)cncc2Br)c1 (stereo not given) | 1.59 (≈ 3.59 µM) |

System: not listed separately
Test: Selectivity index, ratio of CC50 for human TZM-bl cells to EC50 for X4 tropic Human immunodeficiency virus 1 subtype D-UG070
Type: toxicity, cell-based
Details: read-out: Ratio CC50/EC50
Summary of the method: as §2

| Structure (SMILES) | selectivity ratio |
| --- | --- |
| Cc1cc(N2C(=O)CSC2c2c(F)cccc2Cl)nc(C)c1Br (stereo not given) | 402 |
| Cc1cc(N2C(=O)CSC2c2c(F)cccc2F)no1 (stereo not given) | 33 |
| Cc1cccc(N2C(=O)CSC2c2c(Cl)cncc2Cl)n1 (stereo not given) | 14.5 |
| CSc1nc(Cl)cc(N2C(=O)CSC2c2c(F)cccc2Cl)n1 (stereo not given) | 15 |
| Cc1cc(N2C(=O)CSC2c2c(Cl)cccc2Cl)nc(C)c1Br (stereo not given) | 8.6 |
| Cc1ccnc2c1NC(=O)c1cccnc1N2C1CC1 [NEVIRAPINE] | 1520 |
| Cc1cc(N2C(=O)CSC2c2c(F)cccc2Cl)no1 (stereo not given) | 51.3 |
| Cc1cc(C)nc(N2C(=O)CSC2c2c(Br)cncc2Br)c1 (stereo not given) | 23.7 |

System: not listed separately
Test: Selectivity index, ratio of CC50 for human TZM-bl cells to EC50 for R5 tropic Human immunodeficiency virus 1 subtype C-VB59
Type: toxicity, cell-based
Details: read-out: Ratio CC50/EC50
Summary of the method: as §2

| Structure (SMILES) | selectivity ratio |
| --- | --- |
| Cc1cc(N2C(=O)CSC2c2c(F)cccc2Cl)nc(C)c1Br (stereo not given) | 574 |
| Cc1cc(N2C(=O)CSC2c2c(F)cccc2F)no1 (stereo not given) | 43.2 |
| Cc1cccc(N2C(=O)CSC2c2c(Cl)cncc2Cl)n1 (stereo not given) | 23.1 |
| CSc1nc(Cl)cc(N2C(=O)CSC2c2c(F)cccc2Cl)n1 (stereo not given) | 41.5 |
| Cc1cc(N2C(=O)CSC2c2c(Cl)cccc2Cl)nc(C)c1Br (stereo not given) | 7.1 |
| Cc1ccnc2c1NC(=O)c1cccnc1N2C1CC1 [NEVIRAPINE] | 1520 |
| Cc1cc(N2C(=O)CSC2c2c(F)cccc2Cl)no1 (stereo not given) | 56.6 |
| Cc1cc(C)nc(N2C(=O)CSC2c2c(Br)cncc2Br)c1 (stereo not given) | 31.3 |

Biological target: Human immunodeficiency virus type 1 reverse transcriptase (Human immunodeficiency virus 1) (UniProt Q72547)
Test: Inhibition of biotin-dNTP labeled HIV-1 reverse transcriptase using ABST as substrate at 100 ug/ml after 1 hr by ELISA
Details: not given
Summary of the method: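 ELISA-format RT assay. Template/primer, biotin- and DIG-labelled dNTPs and RT enzyme in lysis buffer were incubated 1 h at 37 °C. The product was captured on streptavidin, detected with anti-DIG-peroxidase and ABTS substrate, and absorbance read at 405 nm. Activity is reported as percent inhibition of RT.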

| Structure (SMILES) | inhibition [%] |
| --- | --- |
| Cc1cc(N2C(=O)CSC2c2c(F)cccc2Cl)nc(C)c1Br (stereo not given) | 91.2 |
| Cc1cc(N2C(=O)CSC2c2c(F)cccc2F)no1 (stereo not given) | 98.1 |
| Cc1cccc(N2C(=O)CSC2c2c(Cl)cncc2Cl)n1 (stereo not given) | 84.1 |
| CSc1nc(Cl)cc(N2C(=O)CSC2c2c(F)cccc2Cl)n1 (stereo not given) | 76.5 |
| Cc1nc(N2C(=O)CSC2c2c(Br)cncc2Br)ccc1Br (stereo not given) | 75.9 |
| Cc1cc(N2C(=O)CSC2c2c(Cl)cccc2Cl)nc(C)c1Br (stereo not given) | 60.7 |
| Cc1cc(N2C(=O)CSC2c2c(F)cccc2Cl)no1 (stereo not given) | 95.5 |
| Cc1cc(C)nc(N2C(=O)CSC2c2c(Br)cncc2Br)c1 (stereo not given) | 62.8 |

System: Human immunodeficiency virus 1
Test: Antiviral activity against X4 tropic Human immunodeficiency virus 1 subtype B-3B infected in human TZM-bl cells assessed as inhibition of virus-induced cytopathic effect after 2 days by luciferase assay
Type: functional, organism-based
Details: 48 h
Summary of the method: as §1

| Structure (SMILES) | EC50 [µg/mL] |
| --- | --- |
| Cc1cc(N2C(=O)CSC2c2c(F)cccc2Cl)nc(C)c1Br (stereo not given) | 0.09 (≈ 0.216 µM) |
| Cc1cc(N2C(=O)CSC2c2c(F)cccc2F)no1 (stereo not given) | 1.01 (≈ 3.41 µM) |
| Cc1cccc(N2C(=O)CSC2c2c(Cl)cncc2Cl)n1 (stereo not given) | 0.65 (≈ 1.91 µM) |
| CSc1nc(Cl)cc(N2C(=O)CSC2c2c(F)cccc2Cl)n1 (stereo not given) | 0.93 (≈ 2.38 µM) |
| Cc1nc(N2C(=O)CSC2c2c(Br)cncc2Br)ccc1Br (stereo not given) | 6.09 (≈ 12 µM) |
| Cc1cc(N2C(=O)CSC2c2c(Cl)cccc2Cl)nc(C)c1Br (stereo not given) | 1.04 (≈ 2.41 µM) |
| Cc1ccnc2c1NC(=O)c1cccnc1N2C1CC1 [NEVIRAPINE] | 0.05 (≈ 0.188 µM) |
| Cc1cc(N2C(=O)CSC2c2c(F)cccc2Cl)no1 (stereo not given) | 0.67 (≈ 2.14 µM) |
| Cc1cc(C)nc(N2C(=O)CSC2c2c(Br)cncc2Br)c1 (stereo not given) | 1.41 (≈ 3.18 µM) |
